Screening data as filed in PubChem.
MT stabilizer: microtubule stabilization, imaging screen | 0.83% of 200,000 active | HeLa tubulin immunostaining HCS, 24 h; share of cells brighter than vehicle mean+2SD | % tubulin-high responders, % at 10 µM | AID 2205;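 active = plate Z-score above 3 for both tubulin-high and condensed-nucleus cell shares, with cell loss under 80%, at 10 µM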;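 note: anti alpha tubulin signal scored within the nucleus-defined area of each cell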
Autophagy HCS: alters autophagy in cells; MEF GFP-LC3 puncta imaging; test concentration mostly 10 µM; calls only at 10 µM (by protocol); 0.98% of 190,000 active; AID 463193;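 active = percentage of spot-positive cells more than 3 SD above its plate mean, without a fluorescence outlier flag or 80% toxicity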;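 note: spot-positive cell cutoff set from DMSO-treated cells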
Dynein transport: dynein cargo transport inhibition. 3617.4 mouse cells, GR-EGFP nuclear translocation imaging; test concentration mostly 20 µM; stimulated with dexamethasone, 1 µM; stronger effect = lower value. z-score, hits read low. AID 1381. 0.47% of 220,000 active;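 active = plate z-score of nuclear minus cytoplasmic receptor signal below a set negative limit, without overly bright fluorescence or cell loss, cut at about -3.5 in these data, passing the limit was not always enough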;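 note: z-score of nuclear minus cytoplasmic ring GR-EGFP intensity difference per well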
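medium = tetracycline-free induction medium containing charcoal-stripped FBS | also added = 1.0 µM final dexamethasone stimulus | schedule = 48 h induction, 1 h compound, 30 min dex at 37 °C | technique = fixed, Hoechst-stained cells imaged at 10x for EGFP | measure = GR-EGFP nuclear translocation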
b-catenin transl: alters nuclear translocation of beta-catenin in HeLa cells | AID 1665 | nuclear translocation activity, % at 5 µM | immunofluorescence imaging | 0.3% of 190,000 active;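 active = nuclear translocation activity above 50% at 5 µM, with a well cell count of 50 or more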;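 note: per-cell ratio of nuclear to cytoplasmic median beta-catenin stain intensity; plate controls were DMSO negative control for no effect and GSK-3 inhibitor IX positive control for full effect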
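Test system: human HeLa cell line; Doses: 5 µM primary, 0.02–20 µM confirmation; Incubation: 24 h compound exposure, 37°C; Detection: beta-catenin immunofluorescence imaging with DAPI; Read-out: beta-catenin nuclear/cytoplasmic ratio, % activation.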
Hsp70 activator: transcriptional activators of Hsp70 | HeLa Hsp70 promoter luciferase reporter, luminescence; scaled: vehicle 0, proteasome-inhibitor control 100% | activation, % at 10 µM | 0.04% of 200,000 active | AID 1203;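 active = activation above the mean across all tested compounds plus 3 SD, cutoff set per campaign, cut at about 5.5% in these data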;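 note: 100% = MG132 at 30 µM as the positive control and 0% = DMSO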
Starred values were filed as active, the others as inactive; i = inactive; / = no result shown; + = active, no number. Only some compounds are listed: those with a hit (about 2.1% of all), similar ones and a draw of the others.

SMILES	MT stabilizer	Autophagy HCS	Dynein transport	b-catenin transl	Hsp70 activator
O=C(COc1ccccc1-c1ccccc1)N/N=C/c1cccnc1	14*	i	-1.1	46	0
CCN(CC)C(=O)Cn1cnc2ccccc2c1=O	3	i	0.19	-2	0
CN(C)C=Nc1ncc2c3ccccc3n(CCN(C)C)c2c1C#N	2	i	1.6	0	0
COc1ccc(C(=O)c2ccc(OC)c(N)c2)cc1N	34*	+	1.1	/	0
CC(/C=N/NC(=O)c1cc(-c2ccc(C)s2)[nH]n1)=C\c1ccccc1	28*	i	0.91	1	0
COCCNC(=O)/C(C#N)=C1\N=C(N)c2ccccc21	1	i	-1.2	-1	0
COc1ccc(C(C)C)cc1S(=O)(=O)n1cnc(C)c1	18*	i	0.13	/	0
COc1ccccc1/C=C(/CC(=O)NCc1ccc2c(c1)OCO2)c1nc2ccccc2s1	2	i	0.93	/	0
COc1ccc(/C=C/C(=O)c2ccccc2O)cc1	3	i	-0.9	/	0
O=C(O)c1cc2ccccc2cc1Nc1ccccc1	/	/	0.78	0	/
O=C(COc1ccccc1)NCC(=O)N/N=C/c1ccc(O)cc1O	/	/	0.7	1	/
Cc1ccc(-c2ccc(SCC(=O)c3ccccc3)nn2)cc1	5	i	-1.1	-1	0
CC(=O)Oc1ccc2c(=O)c(-c3nc4ccccc4s3)coc2c1	4	i	1.5	2	0
COc1ccc2cc(CN(CC3CCCO3)C(=O)Nc3ccccc3OC)c(=O)[nH]c2c1 (stereo not drawn)	23*	i	0.41	-1	0
Cc1cc(C)c(OCC(=O)N(Cc2ccc(N(C)C)cc2)C2CCS(=O)(=O)C2)c(C)c1 (stereo not drawn)	/	/	-0.63	0	/
O=C(O)C1=C[C@H](c2cccs2)C[C@H](OCc2ccc(CO)cc2)O1	/	/	0.27	1	/
Cc1ccc(N(CCC(=O)NC(C)(C)C)S(=O)(=O)c2ccc(C)cc2)cc1	2	+	0.33	0	0
COc1ccc(C(=O)c2ccc(N(C)C)cc2)c(OC)c1	24	i	-1.2	96*	1
COC(=O)c1nnn(-c2cc(Cl)cc(Cl)c2)c1C(=O)OC	/	/	1	-1	/
CC(C)c1ccc2c(c1)C1(NN=C(c3ccccc3)S1)C(=O)N2 (stereo not drawn)	1	+	-2	0	1
N=c1n(CCN2CCCCC2)c2ccccc2n1CC(O)COc1ccccc1 (stereo not drawn)	3	+	1.8	-1	0
Nc1nonc1-c1nc2ccccc2n1Cc1ccccc1	3	+	0.78	/	0
C[C@@]12CCC=C[C@H]1[C@H](c1ccc(F)c(/C=C/c3ccccc3)c1)N(Cc1ccccc1)C2=O	/	/	-1.4	-2	/
Cc1ccc(Nc2cc(C)nn2-c2nc(C)cc(C)n2)cc1	2	i	2.4	-2	1
O=C(NCCN1CCOCC1)c1ccc2c(c1)N(Cc1ccccc1F)C(=O)c1ccccc1S2	1	+	0.6	-1	0
SMILES	MT stabilizer	Autophagy HCS	Dynein transport	b-catenin transl	Hsp70 activator
COc1ccc2[nH]c(-c3cccc(F)c3)cc(=O)c2c1	13	i	-2	/	1
COc1cc(CNCCO)cc(Cl)c1OCc1ccc(Cl)cc1Cl	30	+	7.2	7	0
O=C1OCC2=C1C(c1ccc(F)cc1)c1cc3c(cc1N2)OCCO3 (stereo not drawn)	12	i	-0.13	78*	1
COc1ccccc1NC(=O)N(Cc1ccco1)Cc1cc2ccc(C)c(C)c2[nH]c1=O	57	i	3.7	122*	0
Cc1cc(C(=O)CN2C(=O)c3ccccc3C2=O)c(C)n1Cc1cccs1	3	i	0.27	-4	0
Cc1nn(-c2ccccc2)c2sc(C(=O)N(CC(=O)NC3CCCC3)Cc3ccco3)cc12	40*	i	1.5	-2	0
Nc1nc(-c2ccccc2)cc(-c2ccccc2O)n1	2	i	1	-12	0
N#CC(C#N)=C1C=CC=CN1/C(=C\c1ccccc1Cl)C(=O)c1ccccc1	5	i	-4.1*	5	1
CCc1cc2cc3c(cc2nc1SCC(=O)Nc1cc(C)on1)OCO3	7	+	2	-4	0
COc1ccc(/C=N/NC(=O)c2cccc([N+](=O)[O-])c2)cc1OC(=O)c1ccccc1	41*	i	-0.1	-4	0
COc1ccc(NS(=O)(=O)c2cc(NC(=O)c3cccc(OCc4c(C)noc4C)c3)ccc2OC)cc1	13*	i	-0.59	63*	0
COc1ccc(C2C(C#N)=C(C)NC3=C2C(=O)c2ccccc23)cc1 (stereo not drawn)	11	i	-0.64	2	0
Cc1cc(C)c(NC(=O)CSc2ccc3nnc(CCNC(=O)c4ccccc4)n3n2)c(C)c1	4	i	-0.27	0	0
Nc1c(C(=O)NC23CC4CC(CC(C4)C2)C3)sc2nc3c(c(C(F)(F)F)c12)CCC3	i	+	0.06	0	0
Cc1ccc(Nc2nc(-c3ccc(S(=O)(=O)N4CCCC4)cc3)cs2)cc1C	4	i	-0.13	2	0
Cc1ccc(C(=O)c2cc([N+](=O)[O-])ccc2N2CCN(C)CC2)cc1	41*	i	-0.56	71*	0
CC(=O)Oc1ccc2oc(-c3ccccc3)c(C(N)=O)c2c1	/	/	-0.28	-1	/
C=CCN1C(=O)/C(=C/c2ccc(N(C)C)cc2)S/C1=N\c1nnc(CC)s1	3	+	-3.3	4	0
COc1ccccc1-c1cc(C(=O)NCc2cccs2)no1	2	i	-0.25	-1	0
Cc1ccc2oc(=O)c3cc(C(=O)N4CCN(C)CC4)sc3c2c1	/	/	-0.5	1	/
CCOC(=O)N1CCC(=NNc2nc3ccccc3s2)CC1	/	/	-0.013	-1	/
O=C(O)CC/C(=N/Nc1ncc(C(F)(F)F)cc1Cl)C(=O)O	7	i	2	0	0
COC(=O)c1ccc(-c2nn(C)c(=O)c3ccccc23)cc1	3	/	0.055	-1	0
COc1ccc(NCC(=O)n2c(C)c(C)c3ccccc32)cc1	20*	i	-0.53	41	0
O=C(C1=C(c2ccccc2)C(=O)c2ccccc2C1=O)c1ccccc1	5	+	-1.1	0	0
COc1cc(-c2nn3c(-c4ccccc4)nnc3s2)cc(OC)c1OC	2	+	-0.49	-3	0
COC(=O)c1sc2ccccc2c1-n1cccc1C(=O)C(=O)Nc1ccc(C)cc1	32*	i	0.98	/	0
Cc1nc(-c2noc(-c3ccc(Cl)cc3)n2)c(C(F)(F)F)o1	/	/	-0.019	0	/
Cc1ccc(OCCN2CCN(C(=O)CCC(=O)Nc3nnc(CC(C)C)s3)CC2)cc1	/	/	0.86	1	/
